Source: PubChem
rRNA inh HTS: inhibits bacterial ribosomal RNA function over humanized ribosomes; E. coli WT GFP vs humanized-ribosome RFP mutants, fluorescence, 24 h; stronger effect = lower value; DMSO median 0, no signal -100; GFP signal change (wild-type ribosome), % (concentration not given with the values); hit rate 1.6% among 350,000;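 active = significant combined selectivity score with lowered wild-type GFP, culture density cut under 30%, mutant RFP and density less affected; inactive = any of these conditions unmet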
MLL AF4-AF9 inh: inhibitors of human MLL-AF4/AF9 interaction | P42568 | AlphaScreen, biotin-AF4 peptide binding to FLAG-AF9 | inhibition, % at 10 µM | hit rate 0.47% among 350,000 | AID 651704;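 active = every replicate reaching a set inhibition limit, whatever the replicate mean, cut at about 25% in these data; inconclusive = mean inhibition reaches that limit but some replicates miss it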;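 also: 0% = plate neutral control median and 100% = total signal loss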
ERAP1 inh: inhibitors of human ERAP1 aminopeptidase. Q9NZ08. recombinant ERAP1, Leu-AMC fluorescence, 60 min. inhibition, % at 10.7 µM. hit rate 0.15% among 340,000;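 active = mean replicate inhibition of at least 30%, or all replicates individually reaching that 30% level; inactive = mean below 30% and not every replicate reaching it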;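 also: 0% = neutral control wells and 100% = L-leucinethiol positive control wells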
Target sequence (Q9NZ08 whole entry, looked up): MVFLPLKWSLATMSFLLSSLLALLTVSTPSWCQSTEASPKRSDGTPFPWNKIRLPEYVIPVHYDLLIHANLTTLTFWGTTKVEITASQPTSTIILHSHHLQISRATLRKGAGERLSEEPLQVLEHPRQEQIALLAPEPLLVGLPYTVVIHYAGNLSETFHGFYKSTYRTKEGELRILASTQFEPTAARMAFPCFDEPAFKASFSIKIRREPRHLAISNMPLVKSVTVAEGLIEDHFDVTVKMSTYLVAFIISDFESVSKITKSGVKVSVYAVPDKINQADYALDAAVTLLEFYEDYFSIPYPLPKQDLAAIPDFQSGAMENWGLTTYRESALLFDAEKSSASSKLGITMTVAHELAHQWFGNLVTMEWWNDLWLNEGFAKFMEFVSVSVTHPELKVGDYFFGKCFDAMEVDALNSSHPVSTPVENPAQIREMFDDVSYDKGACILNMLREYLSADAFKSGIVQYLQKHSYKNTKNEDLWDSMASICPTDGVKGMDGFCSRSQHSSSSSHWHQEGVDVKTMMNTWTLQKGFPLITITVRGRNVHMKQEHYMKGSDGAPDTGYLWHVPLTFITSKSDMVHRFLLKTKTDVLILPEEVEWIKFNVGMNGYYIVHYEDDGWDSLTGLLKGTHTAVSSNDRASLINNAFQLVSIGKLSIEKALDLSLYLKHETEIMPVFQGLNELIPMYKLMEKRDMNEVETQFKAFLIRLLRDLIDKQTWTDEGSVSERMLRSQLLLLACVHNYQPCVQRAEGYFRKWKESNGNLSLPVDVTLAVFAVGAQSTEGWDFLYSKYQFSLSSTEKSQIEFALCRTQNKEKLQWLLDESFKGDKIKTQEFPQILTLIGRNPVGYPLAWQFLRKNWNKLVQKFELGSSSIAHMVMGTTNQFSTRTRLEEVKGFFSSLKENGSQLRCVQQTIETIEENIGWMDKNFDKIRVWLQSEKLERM
SIRT5 inh: blocks human SIRT5 desuccinylation of peptide; Q9NXA8; Purified SirT5, succinyl-peptide AMC, trypsin-coupled fluorescence; inhibition, % at 15 µM; hit rate 1.1% among 330,000; in the data active = inhibition above about 15%; inconclusive = no clear call, values can overlap the other calls
E-sel inducer: induces E-selectin expression in human endothelial cells; activation, % at 7.58 µM; hit rate 0.37% among 260,000; HUVEC E-selectin immunofluorescence imaging; normalized: neutral wells 0, TNF-alpha wells 100; P16581;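 active = mean E-selectin-positive cell signal at least 10% of the positive control, reached in at least 60% of replicates, without over 20% cell loss; inconclusive = no rule given, readout overlaps actives, possibly toxicity-flagged; inactive = the rest, including those meeting only one limit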
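material = human umbilical vein endothelial cells (HUVEC), E-selectin induction | quantity = 3,000 cells/well | medium = EGM-2 growth medium on 0.1% gelatin-coated wells | technique = immunofluorescence imaging | read-out basis = % PE-positive cells | control set = TNF-alpha positive control, DMSO neutral control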
S100A4 MyoIIA: blocks human S100A4 binding to myosin IIA peptide; P26447; hit rate 0.14% among 360,000; inhibition, % at 10.7 µM; S100A4/TAMRA-MyoIIA peptide fluorescence polarization;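 active = mean inhibition of at least 70% across replicates, with every replicate also reaching that level; inconclusive = mean inhibition reaches 70% but some replicates fall short; inactive = mean inhibition below 70%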
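Material: S100A4 monomer protein / Buffer or medium: 50 mM HEPES pH 7.2, 10 mM CaCl2, 100 mM KCl / Times: 5 min incubation before reading / Benchmarks: neutral control DMSO, positive control TFP / Reagent: labelled myosin peptide probe, 5 nM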
AID977621: wild-type E. coli growth inhibition versus H69 humanized strain – H69 mutant RFP, wild-type GFP, cherry-pick, dose response. shares compounds with rRNA inh HTS. fluorescence, 24 h. activity change, negative = inhibition at 50 µM. 1,900 tested, under 10 active. AID 977621;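 active = Wild-type ribosome reporter drop at least double the humanized mutant ribosome reporter drop, growth loss under a set limit; inconclusive = no clear call, values can overlap the other calls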;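 also: wild-type GFP and H69 mutant RFP strains grown together 50/50 in each well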
AID977628: growth of wild-type and h24-humanized E. coli strains – h24 mutant RFP vs wild-type GFP, cherry-pick, dose response; shares compounds with rRNA inh HTS; E. coli WT GFP strain growth, fluorescence, 24 h; activity change, negative = inhibition at 50 µM; 1,900 tested, under 10 active;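 active = compound lowering the normal-ribosome reporter at least twice as much as the humanized-ribosome reporter, growth loss under a set limit; inconclusive = no clear call, values can overlap the other calls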;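 also: wild-type GFP and h24 humanized RFP strains co-cultured 1 to 1 per well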
Starred values were filed as active, the others as inactive; u = inconclusive; x = not tested or not shown. In the library only some 3.4% were active in any assay of this set; here they are far more common.

SMILES	rRNA inh HTS	MLL AF4-AF9 inh	ERAP1 inh	SIRT5 inh	E-sel inducer	S100A4 MyoIIA	AID977621	AID977628
COC(=O)c1cn(C(=O)c2ccc(OC)cc2)c2ccccc12	-26*	-6	4	-2	x	-6	2.4	-9.2
COc1ccc(CN2C(=O)NC(C)(c3ccc(C)cc3)C2=O)cc1F (centres undefined)	-22*	-7	-2	-3	1	-3	-9.9	u
Cc1cccc(-n2cnc3cc([N+](=O)[O-])ccc32)c1	-16*	1	-3	x	0	-3	-15	-15
CN(C)C(=O)C[C@H]1C[C@@H]2c3cc(NC(=O)Nc4ccccc4F)ccc3O[C@@H]2[C@H](CO)O1	-2	0	-1	0	0	-14	x	x
CC1CCCC(NC(=O)COC(=O)Cc2c[nH]c3ccccc23)C1C (centres undefined)	-29*	-2	-2	-4	2	3	-14	-13
COc1cccc(CC(=O)OC(C)C(=O)NCc2ccc3c(c2)OCO3)c1 (centres undefined)	-31*	-2	3	-14	0	-2	u	u
C[C@@H]1CN([C@H](C)CO)C(=O)c2cccc(NC(=O)CCCCCC(=O)Nc3ccccc3N)c2O[C@H]1CN(C)Cc1ccccc1	-13	0	-2	13	0	-4	x	x
CN(C)CC(=O)Nc1ccc2c(c1)[C@@H]1C[C@@H](CC(=O)NCc3ccncc3)O[C@H](CO)[C@@H]1O2	5	-2	-1	-3	0	8	x	x
C[C@H](CO)N1C[C@H](C)[C@H](CN(C)S(=O)(=O)c2cccs2)Oc2ccc(NC(=O)Cc3ccccc3)cc2C1=O	3	-29	6	2	-12	-11	x	x
COc1ccccc1C#Cc1ccc2c(c1)O[C@H](CN(C)Cc1ccccc1)[C@@H](C)CN([C@H](C)CO)S2(=O)=O	5	-1	1	-5	0	-4	x	x
C[C@@H]1CCCCO[C@@H](CN(C)C)[C@@H](C)CN([C@H](C)CO)C(=O)c2cc(NC(=O)Nc3cccc4ccccc34)ccc2O1	1	5	-3	-1	0	-3	-3.9	u
Cc1ccc(S(=O)(=O)N2CCCN(S(=O)(=O)c3ccccc3Br)CC2)cc1	-17*	-4	x	x	-1	6	-17	u
CCOC(=O)c1c(C)[nH]c(C)c1S(=O)(=O)NCC1CCN(Cc2ccc(C)cc2)CC1	7	5	0	-1	x	-40	x	x
Cc1cccc(-c2ccc([C@H]3[C@@H](CO)N4CCCCN(S(=O)(=O)c5ccccc5C)C[C@@H]34)cc2)c1	2	-3	-1	1	0	4	-3.9	-3
c1cncc(-c2nc3cc4ccccc4cc3[nH]2)c1	-26*	10	11	-3	x	-1	-3.1	x
CCCNC(=O)N(C)C[C@@H]1Oc2cc(-c3cncnc3)ccc2S(=O)(=O)N([C@H](C)CO)C[C@H]1C	3	-9	2	2	1	2	x	x
C[C@@H](NC(=O)C[C@@H]1CC[C@@H]2[C@H](COC[C@H](O)CN2C(=O)Nc2cccc(F)c2)O1)c1ccccc1	-21*	-3	-1	-18	0	2	x	u
CN1CCN(C(=O)C[C@H]2CC[C@H]3[C@@H](COC[C@H](O)CN3C(=O)Nc3ccc(Cl)cc3)O2)CC1	-25*	-1	-3	-1	0	-7	x	u
CCC1(C(=O)OC)CCc2c(cc(OC)c3ccccc23)C1=O (centres undefined)	-27*	7	x	-6	0	2	-6.5	-12
CC(C)(C)c1ccc(SC2=C[C@@]3(O)CC[C@@H](O)[C@@](Sc4ccc(C(C)(C)C)cc4)(C2=O)[C@H]3O)cc1	5	4	x	x	1	8	x	x
Cc1cc(C)nc(SCc2cn3c(C)cccc3n2)n1	-19*	x	2	-7	0	2	x	u
O=C(O)c1ccc(C=NNC(=O)c2ccccc2NS(=O)(=O)c2cccs2)cc1	14	-1	-2	4	x	1	x	x
O=[N+]([O-])c1ccc(/C=C/c2ccc3cccc([N+](=O)[O-])c3n2)cc1	-18*	7	-3	1	-2	2	-5.1	1.2
Cc1ccc(NC(=O)CCNS(=O)(=O)c2cccs2)cc1F	-10	0	-3	-1	x	-4	x	x
C=CCSc1cc(C)nc2c(-c3ccccc3)c(C)nn12	-38*	x	3	-6	2	-4	-7.6	-4.8
SMILES	rRNA inh HTS	MLL AF4-AF9 inh	ERAP1 inh	SIRT5 inh	E-sel inducer	S100A4 MyoIIA	AID977621	AID977628
Cc1cc(C)cc(NC(=O)COC(=O)CC2CCCC2)c1	-19*	-5	0	0	x	1	-13	-6.4
COc1cccc(C#Cc2ccc([C@H]3[C@@H](CO)N4C(=O)CN(C(=O)C5CC5)C[C@H]34)cc2)c1	0	-2	1	-3	1	1	x	x
Cc1ccc(-c2cc(C(=O)N/N=C/c3ccccc3O)n[nH]2)o1	-57	-4	-6	-1	x	-1	x	x
COc1ccc(-c2ccccc2)cc1NC(=O)c1ccncc1	-31*	3	-3	0	3	-5	-21	x
COc1cc(OC)nc(Oc2ccccc2C(=O)Oc2ccc(C)cc2)n1	-24*	-8	13	-5	x	4	-21	x
O=S1(=O)c2ccccc2C(O)(c2ccccc2)c2ccccc21	-21*	3	1	x	0	-2	x	u
C[C@@H]1CCCCO[C@@H](CN(C)C(=O)Nc2ccc(F)cc2)[C@H](C)CN([C@H](C)CO)C(=O)c2cc(NC(=O)CCCN(C)C)ccc2O1	-2	3	0	1	0	4	x	x
C[C@H](CO)N1C[C@H](C)[C@H](CN(C)C(=O)Nc2ccccc2)Oc2ncc(Br)cc2C1=O	1	2	0	-1	0	-3	x	x
COc1ccc2c(c1)c(C(C)=O)c(C)n2CCc1ccc(OC)c(OC)c1	-33*	-1	2	-4	0	0	-11	x
CC(C)(C)c1ccc(C(CC(=O)O)NC(=O)Cc2ccc(Cl)cc2)cc1 (centres undefined)	-24*	-8	1	-3	0	0	-15	u
CCOc1nc(-c2ccccc2O)nc2ccccc12	5	-7	0	-23	x	0	x	x
COc1cccc(NC(=O)C(C)SCc2ccccc2)c1 (centres undefined)	-25*	3	-1	-2	0	-5	-0.15	0.99
O=C1CCCc2ccccc2N1Cc1ccccc1	-28*	1	-2	3	1	-2	-7.9	-12
Cn1c(CO)cnc1SCC(=O)c1ccc(Br)cc1	-21*	-1	12	2	x	-3	1.8	-5.8
Cn1cnc(C(=O)N2CCN(c3ccccc3)CC2)c1C(=O)N1CCN(c2ccccc2)CC1	8	-40	21	x	x	-7	x	x
C[C@H]1CN([C@@H](C)CO)S(=O)(=O)c2ccc(C3=CCCC3)cc2O[C@@H]1CN(C)S(=O)(=O)c1ccc(F)cc1	1	2	-2	4	0	7	x	x
